Assay results reported in PMC7188312 (Nature, 2019).
In brackets after ≈: the same amount, converted by molar mass.

Columns and labels:
K. pneumoniae = details: cited from earlier work
E. coli = details: cited from earlier work
[1] = Cytotoxicity, microplate Alamar Blue assay; assay type: cell-based; details: human
Method in brief: (§1)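 FaDu, HepG2 and HEK293-RFP cells were grown in Eagle's MEM with 10% FBS at 37°C, 5% CO2. Cells were seeded in exponential growth, and after 24 h the medium was replaced with fresh medium holding 2-fold serial dilutions of test compound made in water. After 72 h, resazurin was added to a final 0.15 mM. […] was read 3 h later. Biological replicates.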

[2] = system: Acinetobacter baumannii ATCC 17978; test: MIC, microbroth dilution; assay type: cell-based; details: ATCC17978
[3] = system: Klebsiella pneumoniae ATCC 700603; test: MIC, microbroth dilution; assay type: cell-based
[4] = system: Proteus mirabilis KLE 2600; test: MIC, microbroth dilution, anaerobic; assay type: cell-based; details: KLE2600
[5] = system: Haemophilus parainfluenzae KLE 2367; test: MIC, microbroth dilution, anaerobic; assay type: cell-based; details: KLE2367
[6] = system: Mycobacterium tuberculosis mc^26020; test: MIC, resazurin; assay type: cell-based
[7] = system: Pseudomonas aeruginosa PAO1; test: MIC, microbroth dilution; assay type: cell-based
[8] = system: Bacteroides fragilis ATCC 25285; test: MIC, microbroth dilution, anaerobic; assay type: cell-based; details: ATCC25285
[9] = system: Faecalibacterium prausnitzii KLE 2243; test: MIC, microbroth dilution, anaerobic; assay type: cell-based; details: KLE2243
[10] = Cytotoxicity, microplate Alamar Blue assay; assay type: cell-based; details: human, HepG2 liver hepatocellular carcinoma cells (ATCC HB-8065)
Method in brief: as §1

[11] = system: Bacteroides xylanisolvens KLE 2253; test: MIC, microbroth dilution, anaerobic; assay type: cell-based; details: KLE2253
[12] = system: Salmonella Typhimurium LT2 ATCC 19585; test: MIC, microbroth dilution, anaerobic; assay type: cell-based; details: Salmonella enterica, ATCC19585|TYPHIMURIUM
[13] = system: Stenotrophomonas maltophilia KLE 11416; test: MIC, microbroth dilution, anaerobic; assay type: cell-based; details: KLE11416
[14] = system: P. aeruginosa pmrB 523C>T; test: MIC, microbroth dilution; assay type: cell-based; details: Pseudomonas aeruginosa
[15] = Cytotoxicity, microplate Alamar Blue assay; assay type: cell-based; details: human, FaDu pharynx squamous cell carcinoma cells (ATCC HTB-43)
Method in brief: as §1

[16] = system: K. pneumoniae clinical isolates; test: microbe, parasite or virus in culture; assay type: cell-based; details: Klebsiella pneumoniae, K. pneumoniae ESBL JMI 1052654
E. coli AR350 (mcr-1) = test: MIC, microbroth dilution; assay type: cell-based; details: Escherichia coli
[17] = system: Enterobacter cloacae ATCC 13047; test: MIC, microbroth dilution, anaerobic; assay type: cell-based; details: ATCC13047
[18] = system: E. coli clinical isolates; test: microbe, parasite or virus in culture; assay type: cell-based; details: Escherichia coli, E. coli ESBL JMI 1043856
[19] = system: Bacteroides caccae KLE 2423; test: MIC, microbroth dilution, anaerobic; assay type: cell-based; details: KLE2423
BAM complex, wild type = BAM complex, wild type (Escherichia coli, UniProt P0A940); test: BAM folding assay; assay type: biochemical, E. coli; details: WT BAM-nanodiscs, increasing concentrations
WT BAM (BamA of BAM) = WT BAM (BamA of BAM) (Escherichia coli, UniProt P0A940); test: Isothermal Titration Calorimetry; assay type: binding, E. coli; details: same concentration range as darobactin
Method in brief: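 BAM was expressed with 0.5 mM IPTG for 3 h, extracted from membranes in DDM and Ni-NTA purified. ITC ran at 25°C in duplicate: 20 μM BAM in 1xPBS with 0.05% DDM in the cell, 200 μM ligand in the syringe, 20 injections 300 s apart, stirring at 300 rpm. Ligand-into-buffer heats were measured as a control. Data were fitted to an independent binding model.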

[20] = molecular target: BAM complex (BamABCDE), wild type (E. coli) (UniProt P0A940); test: ITC
E. coli MG1655 = test: LPS binding assay; assay type: cell-based; details: LPS from E. coli O55:B5, 0.5–100 μg ml^−1
Method in brief: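 Microbroth dilution: E. coli MG1655 at OD600 0.001 in cation-adjusted MHIIB was added to wells holding purified E. coli O55:B5 LPS (0.5–100 μg ml−1) plus serially diluted test compound or polymyxin B. Plates were incubated overnight at 37°C. The growth-inhibiting concentration was read by eye, with and without LPS.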

NC(N)=NC(=O)CC(Nc1nc(N=C(N)N)nc(NC2CCC(NC(=O)Cn3nnc(-c4ccc(F)cc4)n3)CC2)n1)C1CC1 (centres unmarked) [MRL-494]
MIC (K. pneumoniae): 62 µg/mL (≈ 99.6 µM) | MIC (E. coli): 15 µg/mL (≈ 24.1 µM)

CC1(C)S[C@@H]2[C@H](NC(=O)[C@H](N)c3ccccc3)C(=O)N2[C@H]1C(=O)O [ampicillin]
IC50 at 72 h [1]: > 128 µg/mL | MIC [2]: 64 µg/mL (≈ 183 µM) | MIC ([3]; ATCC700603): 128 µg/mL (≈ 366 µM) | MIC ([3]; ATCC700603, K. pneumoniae ATCC700603 (SHV-18)): > 128 µg/mL | MIC [4]: > 128 µg/mL | MIC [5]: 128 µg/mL (≈ 366 µM) | MIC [6]: 16 µg/mL (≈ 45.8 µM) | MIC [7]: > 128 µg/mL | MIC [8]: 128 µg/mL (≈ 366 µM) | MIC [9]: 64 µg/mL (≈ 183 µM) | IC50 at 72 h [10]: > 128 µg/mL | MIC [11]: 1 µg/mL (≈ 2.86 µM) | MIC [12]: 2 µg/mL (≈ 5.72 µM) | MIC [13]: > 128 µg/mL | MIC [14]: > 128 µg/mL | IC50 at 72 h [15]: > 128 µg/mL | MIC [16]: > 128 µg/mL | MIC (E. coli AR350 (mcr-1)): > 128 µg/mL | MIC [17]: > 128 µg/mL | MIC [18]: > 128 µg/mL | MIC [19]: 2 µg/mL (≈ 5.72 µM)

WNWSKSF
inhibition of BAM-ND activity (BAM complex, wild type): only minimal effects | inhibition of BAM-ND activity (BAM complex, wild type; listed as linear peptide): no inhibitory activity | binding to BAM by ITC (WT BAM (BamA of BAM)): no binding

darobactin (peptide)
Kd [20]: 1200 nM | dH [20]: -25 kcal/mol

polymyxin B
effect of added purified LPS on antibiotic activity (MIC) (E. coli MG1655): antagonized polymyxin activity
